Among the data in ChEMBL document CHEMBL1132644, “Substituted isoquinolines and quinazolines as potential antiinflammatory agents. Synthesis and biological evaluation of inhibitors of tumor necrosis factor alpha” (J Med Chem, 1999) are IC50 values, retold here.

For one test, the target named is Tumor necrosis factor (Homo sapiens, UniProt P01375). As to the kind of experiment: The compound was tested in vitro for inhibitory activity against Tumor necrosis factor alpha from human PMBC cell line by ELISA test. In kind it is functional, cell-based. In a few lines:
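PBMC isolated from heparinized normal human blood by Ficoll-Histopaque, cultured in RPMI 1640 with 20% autologous plasma and L-glutamine. Compounds were added at 2× in an equal volume, 60 min preincubation, then LPS stimulation. Supernatant was taken 18 h later. TNFα sandwich ELISA (2 µg/mL mouse anti-human capture, BSA block, 2 h at 37 °C), standard curve. IC50 is the µM concentration giving 50% inhibition versus control; a subset was run in ≥3 separate experiments.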
A general note: An ELISA detects its analyte on a solid surface through an enzyme-linked reagent.

In a further test the test system is Jurkat. As to the kind of experiment: Cell toxicity against jurkat cells determined using MTT assay. The format is functional, cell-based. The settings on record: Homo sapiens. In short, it runs like this: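 Jurkat cells, MTT (3-[4,5-dimethylthiazol-2-yl]-2,5-diphenyltetrazolium bromide) read-out. The value is the µM concentration that inhibited growth by 50% of control.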

Tumor necrosis factor, sequence (P01375 whole entry): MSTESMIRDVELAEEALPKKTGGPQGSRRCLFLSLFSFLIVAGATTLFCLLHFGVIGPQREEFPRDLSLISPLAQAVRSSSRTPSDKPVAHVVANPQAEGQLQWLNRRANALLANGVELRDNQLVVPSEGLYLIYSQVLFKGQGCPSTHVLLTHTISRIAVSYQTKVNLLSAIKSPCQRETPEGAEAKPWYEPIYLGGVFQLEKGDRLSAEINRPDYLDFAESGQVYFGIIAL

As for `CCOC(=O)CCCn1ccc2cc(OC(=O)OCC)c(OC(=O)OCC)cc2c1=O`, the values for the 50% inhibitory concentration (IC50) on Tumor necrosis factor and with Jurkat were 11 µM and 40 µM, respectively.

For `CNC(=O)CCCn1ccc2cc(OC)c(OC)cc2c1=O`, the IC50 (in general, the concentration that inhibits the measured activity by half) on Tumor necrosis factor is over 100 µM. The compound `CCOC(=O)CCCn1cnc2ccccc2c1=O` displayed an IC50 against Tumor necrosis factor of over 25 µM. Turning to `CCOC(=O)CCCn1cc(Br)c2cc(O)c(O)cc2c1=O`, the IC50 came to 1 µM on Tumor necrosis factor and 11 µM in the test with Jurkat. In turn, `CCOC(=O)CCCOc1nc(Nc2ccc(Br)cc2)nc2cc(OC)c(OC)cc12` registered an IC50 at Tumor necrosis factor of over 25 µM. For `CCOC(=O)CCCn1cc(F)c2cc(OC)c(OC)cc2c1=O`, the IC50 against Tumor necrosis factor turned out to be 20 µM.

In the case of `CCOC(=O)CCCn1cc(Br)c2cc(OC)c(OC)cc2c1=O`, at Tumor necrosis factor, inhibition was half-maximal at 51 µM (IC50).

In the case of `CCOC(=O)CCCn1cc(F)c2c(F)c(OC)c(OC)cc2c1=O`, the IC50 at Tumor necrosis factor was over 100 µM.

Turning to `COc1cc2ccnc(Nc3cccc(Br)c3)c2cc1OC`, the IC50 against Tumor necrosis factor amounted to 37 µM.

With `CCOC(=O)CCCn1cc(C#N)c2cc(OC)c(OC)cc2c1=O`, the IC50 against Tumor necrosis factor was determined as 5 µM; in the test on Jurkat, 10 µM.

For `CCOC(=O)CCCn1c(Cl)nc2cc(OC)c(OC)cc2c1=O`, the IC50 at Tumor necrosis factor was 48 µM. With `CCOC(=O)CCCCn1cnc2cc(OC)c(OC)cc2c1=O`, the 50% inhibitory concentration (IC50) amounted to 6 µM against Tumor necrosis factor and 8 µM in the test with Jurkat.

Turning to `CCOC(=O)CCCN1CNc2ccc(N)cc2C1=O`, the figures for the IC50 against Tumor necrosis factor and in the test with Jurkat were 10 µM and over 100 µM, respectively. For `CCOC(=O)CCCn1ccc2cc(OC(C)=O)c(OC(C)=O)cc2c1=O`, the IC50 with Jurkat is 40 µM. Take `COc1cc2ccnc(Nc3cccc(Cl)c3)c2cc1OC`: the IC50 against Tumor necrosis factor came out at 33 µM. On the same count and under the same terms, as for `CCOC(=O)CCCn1cnc2cccc(Cl)c2c1=O`, the figure is over 25 µM; as for `CCOC(=O)CCCn1cnc2cc([N+](=O)[O-])ccc2c1=O`, over 25 µM. The same measure, in the same setting: the figure for `CCOC(=O)CCCn1c(Nc2ccccc2)nc2cc(OC)c(OC)cc2c1=O` is over 25 µM. `CCOC(=O)CCCOc1nc(Nc2ccccc2)nc2cc(OC)c(OC)cc12`: the IC50 against Tumor necrosis factor is over 25 µM.

On Tumor necrosis factor, `CCOC(=O)CCCOc1nc(N(C)C)nc2cc(OC)c(OC)cc12` showed an IC50 of over 25 µM. As to `CCOC(=O)CCCn1cnc2cc(N)ccc2c1=O`, the IC50 against Tumor necrosis factor came out at 9 µM; with Jurkat, 13 µM. On to `CCOC(=O)CCCn1cnc2ccc(N)cc2c1=O`, for which the figures for the IC50 on Tumor necrosis factor and in the test on Jurkat were 4 µM and over 50 µM, respectively. For `CCOC(=O)CCCN1CNc2cc(N)ccc2C1=O` the same measures were 5 µM and over 50 µM. Consider `COc1cc2ccn(CCCC(=O)O)c(=O)c2cc1OC`, for which the IC50 against Tumor necrosis factor is over 100 µM. For `CCOC(=O)CCCn1cc(CN)c2cc(OC)c(OC)cc2c1=O`, the IC50 against Tumor necrosis factor was 13 µM; with Jurkat it was 7 µM. For `CCOC(=O)CCCCn1ccc2cc(OC)c(OC)cc2c1=O` the same measures were 21 µM and 22 µM. Consider `CCCn1c(=O)n(CCCC(=O)OCC)c(=O)c2nccnc21`, for which the IC50 against Tumor necrosis factor is 3 µM; in the test on Jurkat, over 25 µM. In turn, `CCOC(=O)CCCn1cnc2cc(Cl)ccc2c1=O` showed an IC50 at Tumor necrosis factor of over 25 µM. Turning to `CCOC(=O)CCCn1ccc2ccccc2c1=O`, the 50% inhibitory concentration (IC50) is 5 µM on Tumor necrosis factor and over 50 µM in the test on Jurkat. In turn, `CCOC(=O)CCCn1cnc2cc(OC)c(OC)c(N)c2c1=O` [listing 1 of 2 here] yielded an IC50 against Tumor necrosis factor of 15 µM. Turning to `CCOC(=O)CCCn1cnc2cc(OC)c(OC)c([N+](=O)[O-])c2c1=O`, the IC50 is 11 µM against Tumor necrosis factor and over 25 µM in the test on Jurkat. In the case of `CCOC(=O)CCCn1c(Nc2ccc(Br)cc2)nc2cc(OC)c(OC)cc2c1=O`, the IC50 at Tumor necrosis factor is over 50 µM. At Tumor necrosis factor, `CCOC(=O)CCCn1cnc2cc(F)c(F)cc2c1=O` had an IC50 of over 25 µM. At Tumor necrosis factor, `COc1cc2ccnc(Nc3ccc(Br)cc3)c2cc1OC` came in with an IC50 of 38 µM. Turning to `CCOC(=O)CCCn1cnc2cc(OC)c(OC)cc2c1=O`, the IC50 at Tumor necrosis factor and in the test with Jurkat was 3 µM in each case. For `CCOC(=O)CCCn1cnc2cc(OC)c(OC)c(NC(C)=O)c2c1=O`, the IC50 against Tumor necrosis factor was over 100 µM. On the same count and under the same terms, as for `CCOC(=O)CCCn1cnc2ccc([N+](=O)[O-])cc2c1=O`, the figure is over 25 µM.

Take `CCOC(=O)CCCn1c(N=[N+]=[N-])nc2cc(OC)c(OC)cc2c1=O`: the IC50 against Tumor necrosis factor is 14 µM; with Jurkat, over 25 µM. In the case of `CCOC(=O)CCn1ccc2cc(OC)c(OC)cc2c1=O`, it took 50 µM to reach half-maximal inhibition at Tumor necrosis factor (IC50).

Take `CCOC(=O)CCCn1cc(C(C)=O)c2cc(OC)c(OC)cc2c1=O`: the figures for the IC50 against Tumor necrosis factor and with Jurkat were 15 µM and 47 µM, respectively. The compound `CCOC(=O)CCCn1c(N)nc2cc(OC)c(OC)cc2c1=O` displayed an IC50 at Tumor necrosis factor of over 25 µM. The compound `COc1cc2ccnc(NCCO)c2cc1OC` had an IC50 on Tumor necrosis factor of 55 µM. On the same count and under the same terms, the figure for `CNC(=O)CCCn1cc(Br)c2cc(OC)c(OC)cc2c1=O` is over 100 µM. On the same count and under the same terms, the figure for `CCOC(=O)CCCn1cnc2ccc(Br)cc2c1=O` is over 25 µM; for `CCOC(=O)CCCn1cnc2cc(O)c(O)cc2c1=O` it is 48 µM. Same read-out and setting: as for `COc1cc2ccnc(Nc3ccccc3)c2cc1OC`, the figure is over 100 µM; as for `CCOC(=O)CCCn1cnc2cc(OC)c(OC)c(N=[N+]=[N-])c2c1=O`, over 25 µM. Regarding `CCOC(=O)CCCn1ccc2cc(OC)c(OC)cc2c1=O`, the IC50 against Tumor necrosis factor was 5 µM; with Jurkat it was over 50 µM. `CCOC(=O)CCCn1cnc2ccc(Cl)cc2c1=O` had an IC50 at Tumor necrosis factor of over 25 µM. Still for that read-out and setting: the figure for `COc1cc2ccnc(Nc3ccc(Cl)cc3)c2cc1OC` is 35 µM. Consider `CCOC(=O)CCCn1ccc2cc(O)c(O)cc2c1=O`, for which the IC50 at Tumor necrosis factor is 2 µM; with Jurkat, 47 µM. In turn, `CCOC(=O)CCCn1cnc2cc(F)ccc2c1=O` had an IC50 on Tumor necrosis factor of over 25 µM. In turn, `CCOC(=O)CCCn1c(Nc2ccc(N=[N+]=[N-])cc2)nc2cc(OC)c(OC)cc2c1=O` yielded an IC50 against Tumor necrosis factor of over 50 µM. Still for that read-out and setting: as for `CCOC(=O)CCCn1cc([N+](=O)[O-])c2cc(OC)c(OC)cc2c1=O`, the figure is 35 µM; as for `CCOC(=O)CCCOc1nc(Cl)nc2cc(OC)c(OC)cc12`, 68 µM. In the case of `CCOC(=O)CCCn1cnc2cc(OC)c(OC)c(Cl)c2c1=O`, the IC50 against Tumor necrosis factor stood at 22 µM; with Jurkat, 89 µM. Take `CCOC(=O)CCn1cnc2cc(OC)c(OC)cc2c1=O`: the IC50 was 9 µM against Tumor necrosis factor and over 25 µM with Jurkat.

Take `CCOC(=O)CCCn1cnc2ccc(F)cc2c1=O`: the IC50 at Tumor necrosis factor is over 25 µM. On the same count and under the same terms, the figure for `CCOC(=O)CCCn1cc(N)c2cc(OC)c(OC)cc2c1=O` is 37 µM.

For `COc1cc2ccn(CCCC(=O)OCCN3CCOCC3)c(=O)c2cc1OC`, the values for the IC50 on Tumor necrosis factor and in the test on Jurkat were 10 µM and over 100 µM, respectively. On the same counts, the results for `CCOC(=O)CCCn1cnc2cc(OC)c(OC)c(N)c2c1=O` [listing 2 of 2 here] are 20 µM and over 100 µM.
